Values joined by “and” are separate entries in the source; they are usually repeats but may differ in a detail not shown here. Identical values can stand only once.
Assays:
HEK-293T = assay: Multiplex assay against HEK293T; format: toxicity, cell-based; details: human;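 on Population Tubulin-Different-Phenotype (%): share of the cells with healthy nuclei that show this phenotype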
Procedure, shortened: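 On a CQ1 microscope at 37°C and 5% CO2, live cells were imaged after compound addition. They had been stained at seeding with Hoechst33342, BioTracker Green Microtubule Cytoskeleton Dye, MitoTracker Red and Annexin V Alexa Fluor 680. CellPathfinder machine-learning gating assigned cells to Hoechst high-intensity objects or normal cells, normal cells to healthy, pyknosed or fragmented nuclei, and pyknosed cells to mitotic or apoptotic. Tubulin, mitochondrial-mass and membrane-permeability phenotypes are per cents of healthy-nucleus cells.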

Fibroblast = assay: Incucyte cell viability with human fibroblast; format: toxicity, cell-based; details: 10 µM, compound concentration 10 uM; further: filed as whole numbers so only -1 and 0 and 1 occur
[1] = 12 h, 1 µM, compound concentration 1 uM, replicate 1
[2] = 12 h, 1 µM, compound concentration 1 uM, replicate 2
[3] = 12 h, 10 µM, compound concentration 10 uM, replicate 1
[4] = 12 h, 10 µM, compound concentration 10 uM, replicate 2
[5] = 24 h, 1 µM, compound concentration 1 uM, replicate 1
[6] = 24 h, 1 µM, compound concentration 1 uM, replicate 2
[7] = 24 h, 10 µM, compound concentration 10 uM, replicate 1
[8] = 24 h, 10 µM, compound concentration 10 uM, replicate 2
[9] = 48 h, 10 µM, compound concentration 10 uM, replicate 1
[10] = 48 h, 10 µM, compound concentration 10 uM, replicate 2

CC(C)Oc1ccc(C(=O)N[C@H](CNC(=O)CN(C)C)Cc2ccc(-c3cn4cccc([C@H](C)O)c4n3)cc2)cc1Cl [GSK-923295A]
Population Apoptotic (%) (HEK-293T; [1]): 15% | Population Fragmented Nuclei (%) (HEK-293T; [1]): 9% | Population Healthy Nuclei (%) (HEK-293T; [1]): 61% | Population Hoechst High Intensity Objects (%) (HEK-293T; [1]): 8% | Population Membrane Permeable-Phenotype (%) (HEK-293T; [1]): 6% | Population Mitochondria Different-Phenotype (%) (HEK-293T; [1]): 10% | Population Mitotic Cells (%) (HEK-293T; [1]): 84% | Population Normal (%) (HEK-293T; [1]): 91% | Population Pyknosed Nuclei (%) (HEK-293T; [1]): 28% | Population Tubulin-Different-Phenotype (%) (HEK-293T; [1]): 15% | Total Cell Count (HEK-293T; [1]): 623 | Population Apoptotic (%) (HEK-293T; [2]): 7% | Population Fragmented Nuclei (%) (HEK-293T; [2]): 6% | Population Healthy Nuclei (%) (HEK-293T; [2]): 69% | Population Hoechst High Intensity Objects (%) (HEK-293T; [2]): 2% | Population Membrane Permeable-Phenotype (%) (HEK-293T; [2]): 3% | Population Mitochondria Different-Phenotype (%) (HEK-293T; [2]): 12% | Population Mitotic Cells (%) (HEK-293T; [2]): 92% | Population Normal (%) (HEK-293T; [2]): 97% | Population Pyknosed Nuclei (%) (HEK-293T; [2]): 24% | Population Tubulin-Different-Phenotype (%) (HEK-293T; [2]): 25% | Total Cell Count (HEK-293T; [2]): 1239 | Population Apoptotic (%) (HEK-293T; [3]): 33% and 93% | Population Fragmented Nuclei (%) (HEK-293T; [3]): 22% and 19% | Population Healthy Nuclei (%) (HEK-293T; [3]): 37% and 22% | Population Hoechst High Intensity Objects (%) (HEK-293T; [3]): 20% and 23% | Population Normal (%) (HEK-293T; [3]): 79% and 76% | Population Pyknosed Nuclei (%) (HEK-293T; [3]): 39% and 58% | Population Tubulin-Different-Phenotype (%) (HEK-293T; [3]): 82% and 100% | Population Healthy Nuclei (%) (HEK-293T; [4]): 28% and 73% | Population Hoechst High Intensity Objects (%) (HEK-293T; [4]): 4% | Population Membrane Permeable-Phenotype (%) (HEK-293T; [4]): 13% and 21% | Population Mitochondria Different-Phenotype (%) (HEK-293T; [4]): 86% and 42% | Population Mitotic Cells (%) (HEK-293T; [4]): 32% and 82% | Population Normal (%) (HEK-293T; [4]): 95% | Population Pyknosed Nuclei (%) (HEK-293T; [4]): 62% and 24% | Population Tubulin-Different-Phenotype (%) (HEK-293T; [4]): 94% and 98% | Population Apoptotic (%) (HEK-293T; [5]): 10% | Population Fragmented Nuclei (%) (HEK-293T; [5]): 10% | Population Healthy Nuclei (%) (HEK-293T; [5]): 65% | Population Hoechst High Intensity Objects (%) (HEK-293T; [5]): 7% | Population Membrane Permeable-Phenotype (%) (HEK-293T; [5]): 6% | Population Mitochondria Different-Phenotype (%) (HEK-293T; [5]): 11% | Population Mitotic Cells (%) (HEK-293T; [5]): 90% | Population Normal (%) (HEK-293T; [5]): 92% | Population Pyknosed Nuclei (%) (HEK-293T; [5]): 24% | Population Tubulin-Different-Phenotype (%) (HEK-293T; [5]): 23% | Total Cell Count (HEK-293T; [5]): 668 | Population Apoptotic (%) (HEK-293T; [6]): 12% | Population Fragmented Nuclei (%) (HEK-293T; [6]): 13% | Population Healthy Nuclei (%) (HEK-293T; [6]): 77% | Population Hoechst High Intensity Objects (%) (HEK-293T; [6]): 4% | Population Membrane Permeable-Phenotype (%) (HEK-293T; [6]): 4% | Population Mitochondria Different-Phenotype (%) (HEK-293T; [6]): 8% | Population Mitotic Cells (%) (HEK-293T; [6]): 87% | Population Normal (%) (HEK-293T; [6]): 95% | Population Pyknosed Nuclei (%) (HEK-293T; [6]): 8% | Population Tubulin-Different-Phenotype (%) (HEK-293T; [6]): 28% | Total Cell Count (HEK-293T; [6]): 1632 | Population Apoptotic (%) (HEK-293T; [7]): 92% and 41% | Population Fragmented Nuclei (%) (HEK-293T; [7]): 19% | Population Healthy Nuclei (%) (HEK-293T; [7]): 33% and 54% | Population Hoechst High Intensity Objects (%) (HEK-293T; [7]): 22% and 18% | Population Membrane Permeable-Phenotype (%) (HEK-293T; [7]): 0% and 19% | Population Mitochondria Different-Phenotype (%) (HEK-293T; [7]): 100% and 41% | Population Normal (%) (HEK-293T; [7]): 77% and 81% | Population Pyknosed Nuclei (%) (HEK-293T; [7]): 47% and 26% | Population Tubulin-Different-Phenotype (%) (HEK-293T; [7]): 91% | Population Fragmented Nuclei (%) (HEK-293T; [8]): 8% and 4% | Population Healthy Nuclei (%) (HEK-293T; [8]): 39% and 72% | Population Hoechst High Intensity Objects (%) (HEK-293T; [8]): 4% and 7% | Population Mitochondria Different-Phenotype (%) (HEK-293T; [8]): 94% and 40% | Population Normal (%) (HEK-293T; [8]): 95% and 92% | Population Pyknosed Nuclei (%) (HEK-293T; [8]): 51% and 22% | Population Tubulin-Different-Phenotype (%) (HEK-293T; [8]): 96% and 98% | Population Apoptotic (%) (HEK-293T; [9]): 87% | Population Fragmented Nuclei (%) (HEK-293T; [9]): 23% | Population Healthy Nuclei (%) (HEK-293T; [9]): 46% | Population Hoechst High Intensity Objects (%) (HEK-293T; [9]): 30% | Population Membrane Permeable-Phenotype (%) (HEK-293T; [9]): 3% | Population Mitochondria Different-Phenotype (%) (HEK-293T; [9]): 100% | Population Mitotic Cells (%) (HEK-293T; [9]): 12% | Population Normal (%) (HEK-293T; [9]): 69% | Population Pyknosed Nuclei (%) (HEK-293T; [9]): 29% | Population Tubulin-Different-Phenotype (%) (HEK-293T; [9]): 88% | Total Cell Count (HEK-293T; [9]): 156 | Population Apoptotic (%) (HEK-293T; [10]): 75% | Population Fragmented Nuclei (%) (HEK-293T; [10]): 10% | Population Healthy Nuclei (%) (HEK-293T; [10]): 53% | Population Hoechst High Intensity Objects (%) (HEK-293T; [10]): 15% | Population Membrane Permeable-Phenotype (%) (HEK-293T; [10]): 9% | Population Mitochondria Different-Phenotype (%) (HEK-293T; [10]): 86% | Population Mitotic Cells (%) (HEK-293T; [10]): 24% | Population Normal (%) (HEK-293T; [10]): 84% | Population Pyknosed Nuclei (%) (HEK-293T; [10]): 35% | Population Tubulin-Different-Phenotype (%) (HEK-293T; [10]): 97% | Total Cell Count (HEK-293T; [10]): 164 | Growth Rate (Fibroblast; 0 h, replicate number 1, timepoint 0 hours): 0 | Growth Rate (Fibroblast; 0 h, replicate number 2, timepoint 0 hours): 1 | Growth Rate (Fibroblast; 6 h, replicate number 1, timepoint 6 hours): 0 | Growth Rate (Fibroblast; 12 h, replicate number 1, timepoint 12 hours): 0 | Growth Rate (Fibroblast; 18 h, replicate number 1, timepoint 18 hours): 0 | Growth Rate (Fibroblast; 24 h, replicate number 1, timepoint 24 hours): 0
